From publication PMC5730275 (Chemical communications (Cambridge, England), 2017)
Changes are numbered by the printed parent chain.

Key:
[1] = biological target: T1, Q320A NAPE-PLD mutant (Homo sapiens, UniProt Q6IQ20, Q320A); assay: Inhibition of Q320A NAPE-PLD mutant; format: biochemical
T1 sequence (Q6IQ20 1-393 Q320A): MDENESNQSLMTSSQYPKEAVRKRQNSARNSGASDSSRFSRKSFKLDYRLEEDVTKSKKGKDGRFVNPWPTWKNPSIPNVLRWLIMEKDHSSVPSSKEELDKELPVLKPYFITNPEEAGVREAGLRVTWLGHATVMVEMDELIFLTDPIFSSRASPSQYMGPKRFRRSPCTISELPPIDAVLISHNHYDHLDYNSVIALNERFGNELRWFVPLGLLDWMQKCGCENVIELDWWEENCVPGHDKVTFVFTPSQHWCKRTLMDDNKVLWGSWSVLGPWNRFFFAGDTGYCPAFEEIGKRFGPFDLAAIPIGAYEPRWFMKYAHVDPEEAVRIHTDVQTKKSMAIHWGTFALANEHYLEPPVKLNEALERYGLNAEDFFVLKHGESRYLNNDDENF

[2] = biological target: T2, Q320S NAPE-PLD (Homo sapiens, UniProt Q6IQ20, Q320S); assay: Inhibition of Q320S NAPE-PLD mutant; format: biochemical
T2 sequence (Q6IQ20 1-393 Q320S): T1 sequence (Q6IQ20 1-393 Q320A) with A320S

[3] = biological target: neutral endopeptidase (Homo sapiens, UniProt P08473); assay: Selectivity: zinc-dependent enzyme neutral endopeptidase; format: biochemical; details: 50 μM
Chain of neutral endopeptidase (P08473 whole entry, species assumed): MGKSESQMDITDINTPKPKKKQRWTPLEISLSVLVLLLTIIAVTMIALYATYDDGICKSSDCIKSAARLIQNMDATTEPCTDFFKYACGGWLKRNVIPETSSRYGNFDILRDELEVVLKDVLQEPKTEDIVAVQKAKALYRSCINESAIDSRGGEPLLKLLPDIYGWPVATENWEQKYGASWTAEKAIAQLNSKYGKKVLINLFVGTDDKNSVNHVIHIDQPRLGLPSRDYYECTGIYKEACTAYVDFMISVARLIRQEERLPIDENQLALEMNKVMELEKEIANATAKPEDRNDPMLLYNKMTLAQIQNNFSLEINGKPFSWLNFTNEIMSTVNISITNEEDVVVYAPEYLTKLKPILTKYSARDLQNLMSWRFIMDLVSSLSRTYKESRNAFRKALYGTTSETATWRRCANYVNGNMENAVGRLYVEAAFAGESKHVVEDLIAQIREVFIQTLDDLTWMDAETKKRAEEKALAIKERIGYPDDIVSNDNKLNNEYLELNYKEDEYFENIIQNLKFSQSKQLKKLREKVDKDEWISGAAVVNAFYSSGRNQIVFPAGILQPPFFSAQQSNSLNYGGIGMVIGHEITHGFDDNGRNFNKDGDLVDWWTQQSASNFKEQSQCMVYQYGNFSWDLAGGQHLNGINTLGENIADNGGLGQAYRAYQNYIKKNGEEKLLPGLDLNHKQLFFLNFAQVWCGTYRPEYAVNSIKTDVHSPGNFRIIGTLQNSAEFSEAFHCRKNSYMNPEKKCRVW

[4] = biological target: T3, NAPE-PLD mutant Q158S/Y159S (Homo sapiens, UniProt Q6IQ20, Q158S/Y159S); assay: Inhibition of double NAPE-PLD mutant Q158S/Y159S; format: biochemical; details: mutant unable to bind bile acids
T3 sequence (Q6IQ20 1-393 Q158S/Y159S): T1 sequence (Q6IQ20 1-393 Q320A) with Q158S, Y159S, A320Q

[5] = biological target: T4, human fatty acid amide hydrolase (FAAH)-1 (Homo sapiens, UniProt O00519); assay: Selectivity: FAAH-1 activity; format: biochemical; details: 300 μM
T4 sequence (O00519 1-579): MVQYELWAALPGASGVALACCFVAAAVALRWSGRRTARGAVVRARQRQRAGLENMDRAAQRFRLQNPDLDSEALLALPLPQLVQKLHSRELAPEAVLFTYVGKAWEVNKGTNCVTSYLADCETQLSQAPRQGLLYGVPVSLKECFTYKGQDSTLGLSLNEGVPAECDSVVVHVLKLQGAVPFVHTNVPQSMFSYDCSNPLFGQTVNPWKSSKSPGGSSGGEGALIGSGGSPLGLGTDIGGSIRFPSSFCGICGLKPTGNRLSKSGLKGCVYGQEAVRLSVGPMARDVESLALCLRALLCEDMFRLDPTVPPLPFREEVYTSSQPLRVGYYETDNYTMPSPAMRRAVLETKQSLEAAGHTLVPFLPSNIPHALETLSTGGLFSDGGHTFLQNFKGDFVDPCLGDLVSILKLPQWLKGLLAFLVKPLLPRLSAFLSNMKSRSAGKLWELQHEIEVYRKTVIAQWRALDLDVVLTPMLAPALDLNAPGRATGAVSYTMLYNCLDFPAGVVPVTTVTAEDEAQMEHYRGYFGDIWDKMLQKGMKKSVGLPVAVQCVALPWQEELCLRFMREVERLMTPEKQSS

[6] = test system: isofunctional, but zinc-independent enzyme activities present in cytosolic and microsomal fractions of mouse brain or small intestine; assay: Isofunctional zinc-independent enzyme activities in mouse tissue fractions; format: biochemical; details: 300 μM
[7] = biological target: angiotensin-converting enzyme (ACE) (Homo sapiens, UniProt P12821); assay: Selectivity: zinc-dependent enzyme ACE; format: biochemical; details: 50 μM
Chain of angiotensin-converting enzyme (ACE) (P12821 30-1306, species assumed): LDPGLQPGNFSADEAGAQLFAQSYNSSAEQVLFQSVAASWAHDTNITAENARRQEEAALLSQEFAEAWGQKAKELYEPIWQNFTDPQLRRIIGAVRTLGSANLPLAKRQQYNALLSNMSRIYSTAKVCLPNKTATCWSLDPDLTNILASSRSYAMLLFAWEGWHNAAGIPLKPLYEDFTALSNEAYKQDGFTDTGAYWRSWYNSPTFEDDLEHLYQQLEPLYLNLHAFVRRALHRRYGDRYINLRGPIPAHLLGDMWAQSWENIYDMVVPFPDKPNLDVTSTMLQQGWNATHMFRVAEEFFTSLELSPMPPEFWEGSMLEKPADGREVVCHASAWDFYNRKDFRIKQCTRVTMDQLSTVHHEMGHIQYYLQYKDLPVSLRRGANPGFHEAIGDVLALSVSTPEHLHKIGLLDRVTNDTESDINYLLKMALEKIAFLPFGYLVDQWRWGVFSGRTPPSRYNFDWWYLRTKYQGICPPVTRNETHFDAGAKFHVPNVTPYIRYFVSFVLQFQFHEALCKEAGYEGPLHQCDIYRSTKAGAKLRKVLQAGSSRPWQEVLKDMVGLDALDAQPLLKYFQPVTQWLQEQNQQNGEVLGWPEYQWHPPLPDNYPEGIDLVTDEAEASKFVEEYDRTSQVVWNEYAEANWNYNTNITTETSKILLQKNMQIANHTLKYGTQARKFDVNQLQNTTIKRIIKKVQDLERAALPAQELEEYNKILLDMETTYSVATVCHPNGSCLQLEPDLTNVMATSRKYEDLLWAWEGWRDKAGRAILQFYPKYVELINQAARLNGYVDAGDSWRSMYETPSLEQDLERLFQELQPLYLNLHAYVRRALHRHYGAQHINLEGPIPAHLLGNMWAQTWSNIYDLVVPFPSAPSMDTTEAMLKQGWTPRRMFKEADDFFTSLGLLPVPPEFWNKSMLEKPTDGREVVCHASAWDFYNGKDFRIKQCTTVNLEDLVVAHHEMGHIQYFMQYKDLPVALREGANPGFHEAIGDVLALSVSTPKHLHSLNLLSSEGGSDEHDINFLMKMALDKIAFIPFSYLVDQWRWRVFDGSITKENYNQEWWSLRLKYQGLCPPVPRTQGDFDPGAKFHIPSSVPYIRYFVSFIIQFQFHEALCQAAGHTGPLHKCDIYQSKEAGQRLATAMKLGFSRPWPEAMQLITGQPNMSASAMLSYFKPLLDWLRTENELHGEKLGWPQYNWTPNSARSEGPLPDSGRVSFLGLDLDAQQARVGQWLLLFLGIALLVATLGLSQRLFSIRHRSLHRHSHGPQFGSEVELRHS

[8] = biological target: purified human recombinant NAPE-PLD (Homo sapiens, UniProt Q6IQ20); assay: Inhibition of purified human recombinant NAPE-PLD; format: biochemical
Chain of purified human recombinant NAPE-PLD (Q6IQ20 whole entry): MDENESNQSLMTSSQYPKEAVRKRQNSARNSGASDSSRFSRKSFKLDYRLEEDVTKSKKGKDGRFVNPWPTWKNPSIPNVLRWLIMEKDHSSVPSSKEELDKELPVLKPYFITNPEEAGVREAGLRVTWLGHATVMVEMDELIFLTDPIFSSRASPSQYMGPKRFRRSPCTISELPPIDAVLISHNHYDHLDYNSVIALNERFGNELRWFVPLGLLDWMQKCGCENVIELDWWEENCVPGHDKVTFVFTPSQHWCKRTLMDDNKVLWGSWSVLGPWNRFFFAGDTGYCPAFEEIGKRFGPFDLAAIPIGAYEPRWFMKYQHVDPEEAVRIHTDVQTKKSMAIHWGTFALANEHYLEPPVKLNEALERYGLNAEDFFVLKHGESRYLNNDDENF
Summary of the method: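 Purified recombinant human NAPE-PLD. Michaelis-Menten kinetics and activity time-course were run with vehicle (1% DMSO) or test compound at 50 or 100 μM. Reversibility was tested by rapid dilution after preincubating the enzyme with vehicle (1% DMSO) or test compound (100 μM).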

[9] = test system: Human HEK-293 cells; assay: NAPE and FAE levels in intact HEK-293 cells by LC-MS; format: cell-based; details: 50 μM, 4 hours
Summary of the method: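 Human HEK-293 cells, which express NAPE-PLD constitutively, incubated with test compound at 50 μM for 4 h. Lipid extracts then prepared, and NAPE and fatty acid ethanolamide levels measured by liquid chromatography-mass spectrometry.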

[10] = biological target: carbonic anhydrase (CA) II (Homo sapiens, UniProt P00918); assay: Selectivity: zinc-dependent enzyme carbonic anhydrase II; format: biochemical; details: 50 μM
[11] = biological target: T5, human N-acylethanolamine acid amidase (NAAA) (Homo sapiens, UniProt Q02083); assay: Selectivity: NAAA activity; format: biochemical; details: 300 μM
T5 sequence (Q02083 29-359): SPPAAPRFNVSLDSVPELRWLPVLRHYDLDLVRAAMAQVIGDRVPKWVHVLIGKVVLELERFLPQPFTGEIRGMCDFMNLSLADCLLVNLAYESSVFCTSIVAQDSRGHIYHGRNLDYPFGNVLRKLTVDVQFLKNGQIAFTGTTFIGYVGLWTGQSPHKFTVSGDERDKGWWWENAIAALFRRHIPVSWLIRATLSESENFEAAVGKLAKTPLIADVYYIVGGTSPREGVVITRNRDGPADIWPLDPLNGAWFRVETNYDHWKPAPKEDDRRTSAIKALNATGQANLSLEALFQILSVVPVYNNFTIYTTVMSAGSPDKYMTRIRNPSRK

[12] = Solubility in assay buffer; format: physicochemical; details: microscopic inspection of assay wells

Row | SMILES | IC50 [1] | IC50 [2] | Inhibitory effect on neutral endopeptidase [3] | Susceptibility of Q158S/Y159S mutant to inhibition [4] | Effect on human FAAH-1 activity [5] | Effect on isofunctional zinc-independent enzyme activities [6] | Inhibitory effect on angiotensin-converting enzyme (ACE) [7] | Time-course of NAPE-PLD inhibition ([8]; 18 at 50 or 100 μM) | Mechanism of NAPE-PLD inhibition (kinetic analyses) ([8]; Michaelis-Menten kinetics, 18 at 50 or 100 μM) | Reversibility upon dilution of enzyme-inhibitor complex (rapid dilution assay) ([8]; preincubated with 100 μM) | Endogenous oleoylethanolamide (OEA) levels in HEK-293 cells [9] | Endogenous palmitoylethanolamide (PEA) levels in HEK-293 cells [9] | NAPE levels in HEK-293 cells [9] | Inhibitory effect on carbonic anhydrase (CA) II [10] | Effect on human NAAA activity [11] | Solubility in assay / aqueous buffer [12] | Inhibition of purified NAPE-PLD (concentration-response, Figure 3a) ([8]; identical conditions as 18)
1 | O=c1[nH]c(=O)c2cc(S(=O)(=O)Nc3ccc(-c4ccncc4)cc3)ccc2[nH]1 [Compound 18, 2,4-dioxo-N-[4-(4-pyridyl)phenyl]-1H-quinazoline-6-sulfonamide] | 89.2 ± 2.3 µM | 36.7 ± 1.6 µM | no inhibitory effect | as susceptible to inhibition by 18 as wild-type NAPE-PLD | did not affect | did not affect | no inhibitory effect | rapid | uncompetitive | readily reversed | remained unmodified | remained unmodified | substantial accumulation | no inhibitory effect | did not affect | adequate solubility | 
2 | O=C(Cc1cccs1)N[C@@H]1C(=O)N2C(C(=O)O)=C(/C=C/c3ccc([N+](=O)[O-])cc3[N+](=O)[O-])CS[C@H]12 [nitrocefin, reference compound] |  |  |  |  |  |  |  |  |  |  |  |  |  |  |  |  | inactive
